Assay outcomes as filed in PubChem BioAssay.
Scp1 inh = Scp-1 phosphatase inhibitors, primary screen, biochemical, colorimetric, uHTS; Carboxy-terminal domain RNA polymerase II polypeptide A small phosphatase 1 (Homo …; Recombinant Scp1, phosphopeptide, malachite green phosphate absorbance; inhibition, % at 20 µM; 0.88% of 340,000 active; AID 493091, 2011;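 active = inhibition above about 50% at 20 µM, limit read from the data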;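 note: plate controls were DMSO wells with enzyme for no effect and wells lacking enzyme for full effect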
Target sequence (Q9GZU7 76-261 limits assumed): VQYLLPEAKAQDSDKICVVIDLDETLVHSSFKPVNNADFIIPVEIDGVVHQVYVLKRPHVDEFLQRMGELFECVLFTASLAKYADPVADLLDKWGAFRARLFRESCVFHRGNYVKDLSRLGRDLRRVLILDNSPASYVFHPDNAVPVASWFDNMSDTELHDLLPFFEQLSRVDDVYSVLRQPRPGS
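System: truncated SCP-1 phosphatase (76-261aa); medium: Tris acetate buffer pH 5.5 with MgCl2 and Tween-20; incubation: 45 min room-temperature reaction, 5 min colour, 30 min stabiliser; compound: single 20 µM dose, 1% DMSO; reagent: Phosphorylated 17-residue peptide substrate; read-out: % inhibition at 20 µM; technique: colorimetric free-phosphate detection, absorbance 630 nm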
STEP block = STEP phosphatase inhibitors, primary screen, biochemical, fluorescence intensity, uHTS; Tyrosine-protein phosphatase non-receptor type 5 (Homo sapiens), P54829; recombinant STEP, OMFP fluorogenic substrate; inhibition, % at 20 µM; 0.25% of 360,000 active; AID 588621, 2011;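 active = inhibition at 20 µM, scaled per plate between control wells, above about 37%, limit read from the data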;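 note: 0% = DMSO with enzyme and substrate and 100% = substrate only without enzyme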
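Material: STEP (striatal-enriched tyrosine phosphatase) enzyme, cell-free | Medium: 50 mM Bis-Tris pH 6.0 with 2.5 mM DTT and 0.005% Tween 20 | Read-out: Percent inhibition scaled to no-enzyme and uninhibited-enzyme controls, plate-pattern corrected | Signal: Fluorescence read at 480 nm ex / 540 nm em | Times: 20 min reaction, room temperature, in the dark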
LMPTP block = LMPTP phosphatase inhibitors, primary screen, biochemical, fluorescence intensity, uHTS. inhibition, % at 20 µM. Low molecular weight phosphotyrosine protein phosphatase (Homo sapiens), P24666. AID 651560, 2012. recombinant LMPTP-A, OMFP fluorogenic substrate. 0.22% of 360,000 active;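 active = compounds that cut the enzyme signal by at least half of the control window in the single-dose screen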;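 note: plate controls were DMSO wells with enzyme plus substrate for no effect and substrate without enzyme for full effect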
Target sequence (P24666 whole entry, looked up): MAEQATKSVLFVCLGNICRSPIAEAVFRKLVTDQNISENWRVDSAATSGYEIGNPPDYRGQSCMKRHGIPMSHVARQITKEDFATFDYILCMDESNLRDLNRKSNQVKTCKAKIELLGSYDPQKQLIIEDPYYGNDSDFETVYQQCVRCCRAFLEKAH
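Test system: LMPTP-A phosphatase enzyme; input: 0.625 nM LMPTP-A final; reagent: OMFP substrate, 400 µM final; compound dosing: 20 µM single dose, 3% DMSO; incubation: 50 min dark incubation at room temperature; measured by: endpoint fluorescence intensity from OMFP dephosphorylation; measure: % inhibition relative to no-enzyme and uninhibited control wells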
DNMT1 block = human DNMT1 methyltransferase inhibitors, primary screen, biochemical, molecular beacon, fluorescence, HinP1I cleavage, uHTS | inhibition (reported as % activation of signal), % at 10 µM | AID 588458, 2011 | DNA (cytosine-5)-methyltransferase 1 (Homo sapiens), P26358 | 0.83% of 360,000 active; in the data active = inhibition above about 50%
SUMO1 PPI mod = modulators of SUMO1 protein-protein interactions, primary screen, biochemical, uHTS. Small ubiquitin-related modifier 1 (Homo sapiens), P63165. inhibition, % at 20 µM. SUMO1 binding to a labelled peptide, TR-FRET, 1 h. 0.33% of 360,000 active; in the data active = inhibition above about 37%
Target sequence (P63165 whole entry, looked up): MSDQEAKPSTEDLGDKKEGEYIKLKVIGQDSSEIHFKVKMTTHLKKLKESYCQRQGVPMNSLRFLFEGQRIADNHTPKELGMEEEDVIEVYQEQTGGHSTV
HKDC1 inh = HKDC1 hexokinase inhibitors, primary screen, biochemical, fluorescence, uHTS. inhibition, % at 20 µM. Q2TB90. recombinant HKDC1, G6PDH/diaphorase resazurin coupled fluorescence. 0.16% of 340,000 active. AID 493160, 2011;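 active = inhibition above about 35% when tested at 20 µM, limit read from the data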;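 note: plate controls were DMSO wells with enzyme for no effect and DMSO wells lacking enzyme for full effect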
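Assay system – recombinant HKDC1 (HK5) hexokinase enzyme, produced in-house · Input – HKDC1 at 5 µg/mL · Reagent – glucose plus 1 mM ATP as hexokinase substrates · Timing – 90 min reaction incubation at room temperature, dark · Measured by – G6PDH/diaphorase-coupled fluorescence, 1 mM NADP, 100 µM resazurin, 525/613 nm · Benchmarks – DMSO-enzyme wells negative, buffer-substituted wells positive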
Scp1 confirm = Scp-1 phosphatase inhibitors, retest, confirmation, biochemical, colorimetric, single concentration. shares compounds with Scp1 inh. recombinant SCP-1 catalytic domain, phosphate release, malachite green absorbance. inhibition, % at 20 µM. 61% of 2,500 active;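 note: plate controls were DMSO with enzyme for no effect and buffer wells lacking enzyme for full effect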
MG interference = colorimetric readout interference by compounds, confirmation, artefact control for Scp-1 inhibitor project, biochemical, single concentration | 2,500 tested, under 10 active | AID 540313, 2011 | Colorimetric interference counterscreen, malachite green absorbance 630 nm | apparent inhibition (interference), % at 20 µM | shares compounds with Scp1 inh;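 note: compounds added after enzyme reaction finished so only phosphate colour detection is probed; plate controls were DMSO wells with completed Scp-1 reaction for no effect and substrate wells lacking enzyme for full effect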
Scp-1 Tm shift = Scp-1 binding by thermal shift, confirmation, orthogonal assay for Scp-1 inhibitor project, biophysical, differential scanning fluorimetry; Recombinant SCP1, Sypro Orange thermal shift Tm; 25% of 1,500 active; AID 540329, 2011; shares compounds with Scp1 inh; thermal shift relative to vanadate control, % at 40 µM;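 active = substances whose mean melting-temperature shift, as a percentage of the reference inhibitor's shift, reaches about 5.3%, limit read from the data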;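 note: 0% = Tm of DMSO wells and 100% = Tm with sodium orthovanadate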
* hit, by the source's call; x = not tested or not shown; ! = not active in a repeat. In the library only some 1.8% were active in any assay of this set; here they are far more common.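 Rule for the calls, unless noted: active = inhibition of at least 30% at 20 µM; inactive = the rest.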

SMILES	Scp1 inh	STEP block	LMPTP block	DNMT1 block	SUMO1 PPI mod	HKDC1 inh	Scp1 confirm	MG interference	Scp-1 Tm shift
O=C(NNC(=O)c1ccccc1Br)c1ccc2nc[nH]c2c1	73.4*	18.3	4.7	21.9	11.8	2.1	66.0*	-9.6	3.0
CCOC(=O)/C=C1\CC(C(=O)OCC)Oc2c(OC)cccc21 (centres undefined)	103.5*	-1.3	-0.7	6.6	-4.6	11.3	66.6*	-15.6	-14.2
O=C(NC(Cc1ccccc1)c1nc2ccccc2[nH]1)C1CC(=O)N(c2ccc3c(c2)OCCO3)C1 (centres undefined)	71.8*	-1.4	-0.1	-11.2	1.8	6.8	34.2*	-14.5	-5.7
Cc1ccc(-n2[nH]c(C)c(/C=N/Nc3ccc([N+](=O)[O-])cc3[N+](=O)[O-])c2=O)cc1C	95.5*	70.3*	39.1	-48.6	1.6	7.0	67.5*	-21.1	10.7*
C/C=C(\C)C(=O)Nc1cccc(C2=NOC3(C2)C[C@@H](C(N)=O)N(C(=O)/C(C)=C/C)C3)c1 (some centres undefined)	-8.6	-3.1	-1.7	4.5	3.3	-2.6	x	x	x
CC(=O)c1ccc(NC(=O)CN2C(=O)COc3ccc(S(=O)(=O)N4CCCC4)cc32)cc1	69.5*	-1.6	-1.0	3.1	3.0	-4.2	47.0*	-7.6	11.9*
COc1ccc(-c2csc3nc(C)nc(N4CCCCC4)c23)cc1OC	-2.5	-1.8	0.7	-35.1	1.9	4.8	x	x	x
O=C(CSc1ccsc1[N+](=O)[O-])N1CCN(c2ccccc2)CC1	63.7*	7.3	9.1	41.1	-19.0	-5.4	75.8*	-6.2	4.9
O=C1NC(=O)/C(=C\c2ccc(Sc3ccc(Cl)cc3)o2)N1	21.0	-1.1	-1.6	28.0	1.6	-6.3	x	x	x
CC(C)OC(=O)C1C2C=CC3(CN(Cc4cccs4)C(=O)C13)O2 (centres undefined)	67.5*	-0.7	-1.5	1.0	-3.5	-3.0	-11.7	-10.1	x
COc1ccccc1OCc1nnc(SCC(=O)NCc2ccco2)n1Cc1ccco1	94.6*	8.2	2.7	42.9	11.5	8.2	87.7*	2.8	1.6
CCn1c(C)[n+](Cc2ccccc2)c2ccc(Cl)cc21	1.0	-1.4	1.1	-0.6	-2.4	-9.8	x	x	x
COc1ccc(CC(=O)Nc2ncc([N+](=O)[O-])s2)cc1OC	71.0*	9.3	24.3	1.8	12.7	12.8	66.4*	-15.6	12.0*
CC1C[N+](=C2C=C(N3CCOCC3)CC(C)(C)C2)CC(C)O1 (centres undefined)	102.9*	-0.7	-0.9	12.2	-3.7	-2.6	91.5*	-3.8	-15.7
Cc1cc(C)cc(OCC(=O)Nc2cccc(-c3nc4ncccc4o3)c2)c1	-12.9	-1.6	3.4	-5.8	3.4	-0.9	x	x	x
CCOC(=O)c1ncn2c1[C@@H]1CCNC1C(=O)c1cc(OC)ccc1-2 (some centres undefined)	-6.2	1.0	-0.5	2.5	-1.3	-3.2	x	x	x
O=C1NC(=O)C(c2ccccc2)(c2ccccc2)N1	84.8*!	-3.3	-0.9	1.4	5.1	3.7	-13.9	-8.7	x
Nc1cc2c(cc1[N+](=O)[O-])OCO2	57.6*	4.3	19.2	24.2	-11.4	6.0	58.0*	-5.2	4.4
CC1=NOC(=O)/C1=C/c1ccc(-c2ccc(Cl)cc2)o1	x	4.6	3.9	42.6	20.1	x	x	x	x
